High-throughput results deposited in PubChem by Broad Institute.
SIRT5 block: SIRT5 desuccinylase inhibitors, primary screen, biochemical, fluorescence imaging, single point, set 5; inhibition, % at 15 µM; 330,000 compounds, 1.1% hits; AID 652115, 2013; Purified SirT5, succinyl-peptide AMC, trypsin-coupled fluorescence; in the data active = inhibition above about 15%
Target sequence (Q9NXA8 whole entry, looked up): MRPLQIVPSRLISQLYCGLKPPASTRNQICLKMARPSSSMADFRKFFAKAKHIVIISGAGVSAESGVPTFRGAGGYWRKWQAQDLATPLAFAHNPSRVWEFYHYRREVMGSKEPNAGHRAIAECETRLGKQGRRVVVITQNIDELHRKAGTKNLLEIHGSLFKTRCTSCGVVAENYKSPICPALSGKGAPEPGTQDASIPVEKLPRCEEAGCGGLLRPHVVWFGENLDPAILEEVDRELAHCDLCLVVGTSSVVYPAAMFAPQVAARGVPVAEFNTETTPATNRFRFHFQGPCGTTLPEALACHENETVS
PGC1a acetyl inh: inhibitors of PGC1a acetylation signal, primary screen, cell-based, U2OS, AlphaScreen, inhibitor mode. AlphaScreen anti-acetyl-lysine; with virally co-expressed GCN5 acetyltransferase. inhibition, % at 15.6 µM. 350,000 compounds, 0.17% hits. AID 651687, 2012;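 active = every replicate shows inhibition of at least 40%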;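 note: 0% = neutral control wells and 100% = positive control wells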
FN deposition inh: inhibitors of fibronectin matrix deposition, primary screen, AH1F cells, Alexa488-fibronectin fluorescence, plate reader; AH1F fibroblasts, overnight; inhibition, % at 12.6 µM; 350,000 compounds, 0.086% hits; AID 743247, 2014;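 active = mean inhibition across replicates of 30% or more, regardless of how many single replicates reach that level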;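 note: positive control wells lacked labelled fibronectin entirely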
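test system = AH1F fibroblasts assembling fluorescent fibronectin matrix | quantity = 10000 AH1F cells per well | buffer or medium = DMEM plus 2% serum, read in PBS | doses = single dose, pinned | incubation = 1 h cell attachment, overnight exposure to compound and label | detection = fluorescence at 485 nm excitation, 525 nm emission | read-out basis = inhibition from reduced deposited-fibronectin fluorescence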
ERAP1 inh: human ERAP1 aminopeptidase inhibitors, primary screen, biochemical, single point, plate reader | Endoplasmic reticulum aminopeptidase 1 (Homo sapiens), Q9NZ08 | recombinant ERAP1, Leu-AMC fluorescence, 60 min | inhibition, % at 10.7 µM | 340,000 compounds, 0.15% hits;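 active = mean replicate inhibition of at least 30%, or all replicates individually reaching that 30% level; inactive = mean below 30% and not every replicate reaching it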;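 note: 0% = neutral control wells and 100% = L-leucinethiol positive control wells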
FGF22 binding-1: binders of human FGF22 protein, primary screen, FGF22 synaptogenesis inhibitor project, biophysical, thermal shift, single point; Fibroblast growth factor 22 (Homo sapiens), Q9HCT0; recombinant FGF22 thermal shift, SYPRO orange fluorescence; percent of sucrose octasulfate shift, DMSO zero; activity (Tm shift, normalised), % at 9.99 µM; 340,000 compounds, 1.5% hits;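 active = mean Tm shift, scaled 0 neutral to 100 positive control, at about 1.3% or above, every replicate too, limit read from the data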
Target sequence (Q9HCT0 whole entry, looked up): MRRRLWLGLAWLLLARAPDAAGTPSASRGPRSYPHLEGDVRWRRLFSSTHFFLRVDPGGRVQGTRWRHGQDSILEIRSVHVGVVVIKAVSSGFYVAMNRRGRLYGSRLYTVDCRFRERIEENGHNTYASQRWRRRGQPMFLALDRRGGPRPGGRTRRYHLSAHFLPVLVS
FGF22 binding-2: binders of human FGF22 protein, dose response, FGF22 synaptogenesis inhibitor project, biophysical, thermal shift, cherry-pick retest. thermal shift activity, °C (ΔTm) at 38 µM. AID 720646, 2013. shares compounds with FGF22 binding-1. 1,000 compounds, 2% hits. recombinant FGF22 thermal shift, SYPRO orange fluorescence;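 active = fitted rise in melting shift crosses a set limit at or below the top valid dose tested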
SYPRO no-protein: compound-only thermal shift signal without protein, dose response, artefact control for FGF22 binder project, biochemical, cherry-picked samples, RT-PCR instrument | AC50, µM (series often up to 38 µM) | shares compounds with FGF22 binding-1 | 1,000 compounds, 2% hits | compound-only SYPRO orange thermal shift counter-screen, no protein;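 active = rising signal whose fitted curve reaches the 0.54 level within the top valid dose, showing a melting point, actives reach about 13 µM in these data; inactive = the rest, including activity in the opposite direction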; note: value is where the raw curve crosses a fixed level and not half-maximal
* marks the source's active call; other numbers are inactive results; i = inactive; nt = no result shown; [ ] = dose if it differs, or a comment. Shown are actives, neighbours in structure and some others; about 2.2% of the full set was active somewhere.

SMILES | SIRT5 block | PGC1a acetyl inh | FN deposition inh | ERAP1 inh | FGF22 binding-1 | FGF22 binding-2 | SYPRO no-protein
C[C@H](CO)N1C[C@H](C)[C@@H](CN(C)S(=O)(=O)c2ccccc2)Oc2ccc(NC(=O)CCN3CCOCC3)cc2CC1=O | -3.6 | 2.4 | nt | 1.6 | -0.2 | nt | nt
Cn1c(=O)c2c(nc(NCc3cccnc3)n2Cc2cccc(C(F)(F)F)c2)n(C)c1=O | nt | -12.8 | nt | nt | nt | nt | nt
O=C(CN1C(=O)C2C3C=CC(C3)C2C1=O)OCC(=O)c1ccc([N+](=O)[O-])cc1 (stereo not given) | 2.8 | nt | -1.3 | -1.6 | -0.2 | nt | nt
CC(C)Oc1ccc(F)cc1-c1cc(C(=O)NCc2cccs2)[nH]n1 | 0.2 | 3.0 | 6.7 | 2.2 | 1.6* | -0.075 | i
COc1ccc(C(=O)O)cc1S(N)(=O)=O | -3.5 | -7.2 | 11.7 | -0.7 | 0.6 | nt | nt
CN(C)CC(=O)Nc1ccc2c(c1)[C@@H]1C[C@H](CC(=O)N(C)C)O[C@@H](CO)[C@@H]1O2 | -4.7 | -1.5 | 11.2 | -1.2 | 2.3* | 0.116 | i
O=C(C[C@@H]1CC[C@@H](NC(=O)Nc2cc(F)ccc2F)[C@H](CO)O1)NCCCN1CCOCC1 | -3.5 | 7.2 | -1.9 | 2.8 | 38.6* | 0.233[42 µM] | i
CN(C)CC(=O)Nc1ccc2c(c1)[C@@H]1C[C@@H](CC(=O)NCc3ccccn3)O[C@H](CO)[C@@H]1O2 | -2.6 | -6.9 | nt | -1.5 | 0.0 | nt | nt
CS(=O)(=O)N1CCN(c2ccc([N+](=O)[O-])c(N3CCOCC3)c2)CC1 | nt | 8.1 | nt | nt | nt | nt | nt
CC(=O)c1c(C)[nH]c(C(=O)NC2CCCCC2)c1C | nt | 1.7 | nt | nt | nt | nt | nt
Cc1noc(C)c1NC(=O)Nc1cccc2c1O[C@H](CN(C)CC1CC1)[C@H](C)CN([C@H](C)CO)C2=O | -5.8 | 1.5 | nt | -0.3 | 0.1 | nt | nt
O=C(O)c1ccccc1Nc1ccc([N+](=O)[O-])cc1 | 5.3 | nt | 2.7 | -0.4 | 1.7* | 0.341 | i
COc1cccc(S(=O)(=O)N(C)C[C@H]2Oc3cc(C4=CCCCC4)ccc3S(=O)(=O)N([C@@H](C)CO)C[C@@H]2C)c1 | -1.1 | -12.0 | nt | 0.2 | -0.4 | nt | nt
O=C(N/N=C/c1c(O)ccc2ccccc12)c1[nH]ncc1Br | 4.2 | nt | -3.4 | -3.3 | 1.3* | -0.32 | i
Cc1ccc(S(=O)(=O)N[C@H]2CC[C@H](CC(=O)NCCN3CCCCC3)O[C@H]2CO)cc1 | -4.6 | 9.8 | -12.4 | 0.0 | 0.2 | nt | nt
O=C1Cc2ccccc2C(=O)N1c1cccc(Cl)c1 | 2.7 | nt | -3.0 | -2.0 | 2.2* | 0.02 | i
Cc1c(N=Nc2ccc(O)cc2)c(=O)n(-c2ccccc2)n1C | 6.4 | -8.2 | -5.6 | -2.7 | 0.0 | nt | nt
CO[C@@H](CN(C)Cc1ccc(-c2ccccn2)cc1)[C@@H](C)CN(C(=O)Nc1ccc(F)cc1)[C@H](C)CO | 3.6 | -1.4 | -0.6 | 1.2 | 0.3 | nt | nt
COCCNC(=O)[C@H]1[C@H](CO)[C@H]2Cn3c(ccc(-c4ccc(F)cc4)c3=O)[C@@H]1N2C(=O)NC(C)C | -38.9 | nt | -6.6 | -3.1 | 14.0* | 0.262[42 µM] | i
